Assay outcomes deposited in PubChem BioAssay by several laboratories.
SENP1 FRET inh = inhibitors of human SENP1 SUMO protease catalytic domain; Q9P0U3; recombinant SENP1 catalytic domain, CyPet-SUMO1-YPet FRET cleavage; inhibition, % at 10 µM; hit rate 0.21% among 360,000; AID 624204;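 active = inhibition at least 30% at 10 µM, raw YFP signal under a set limit, fluorescence ratio 0.5 to 1.5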;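 also: 0% = enzyme with DMSO and 100% = no enzyme wells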
Target sequence (Q9P0U3 419-644 limits assumed): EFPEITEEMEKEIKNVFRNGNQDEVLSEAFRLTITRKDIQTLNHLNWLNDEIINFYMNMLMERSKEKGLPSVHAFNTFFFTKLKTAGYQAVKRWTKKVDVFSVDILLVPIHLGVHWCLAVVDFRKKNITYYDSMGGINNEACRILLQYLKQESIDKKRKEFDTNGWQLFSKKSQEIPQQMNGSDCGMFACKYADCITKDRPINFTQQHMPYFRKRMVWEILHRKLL
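Assay system: hSENP1 catalytic domain, recombinant. Amount: SENP1 enzyme, 20 pM final. Schedule: 50 min reaction, RT, dark. Technique: FRET, CFP and YFP emission. Control set: no-enzyme wells low, DMSO-plus-enzyme wells high control.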
HDAC3 inh = inhibitors of human histone deacetylase 3; hit rate 0.15% among 320,000; inhibition, % at 8.3 µM; recombinant HDAC3, fluorogenic peptide/trypsin coupled, fluorescence; in the data active = inhibition above about 26%, passing the limit was not always enough; inconclusive = no clear call, values can overlap the other calls
CTSL1 counter = counter-screen for PFM18AAP inhibitors: inhibitors of F. hepatica cathepsin L1; recombinant F. hepatica cathepsin L1, Z-Leu-Arg-MCA fluorescence; inhibition, % at 5.96 µM; hit rate 0.49% among 300,000; AID 1906;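 active = inhibition above the mean of all tested compounds plus 3 SD, set per screening campaign, cut at about 17% in these data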;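 also: 0% = plate median of test compound wells and 100% = 1 µM Z-Phe-Ala-diazomethylketone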
PfM18AAP inh = blocks P. falciparum M18 aspartyl aminopeptidase; recombinant PfM18AAP, H-Glu-NHMec fluorogenic cleavage; inhibition, % at 7.35 µM; AID 1822; hit rate 1.2% among 290,000;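 active = inhibition above the campaign mean inhibition over all tested compounds plus 3 SD, cut at about 28% in these data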;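 also: 0% = plate median of test compound wells and 100% = 2 mM ZnCl2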
FXN GAA850 act = activators of GAA850 frataxin (FXN) promoter; hit rate 0.56% among 360,000; activation, % at 6 µM; HEK293 lucGAA850 FXN promoter luciferase reporter, 24 h; percent of 10 µM SAHA response;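 active = activation above the average of all compounds screened plus 3 SD, cutoff fixed separately per campaign, cut at about 7.5% in these data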;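 also: 0% = DMSO wells and 100% = 10 µM SAHA wells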
AHR act = human AHR activation; P35869; AHR-responsive luciferase reporter cells, luminescence; activation, % at 5 µM; hit rate 2.5% among 320,000; AID 2796; in the data active = activation above about 47%;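 also: 0% = vehicle wells and 100% = reference agonist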
* hit, by the source's call; u = inconclusive; x = not tested or not shown. Sampled rows, rich in hits. Any-hit rate of the full collection: about 4.2%.

SMILES	SENP1 FRET inh	HDAC3 inh	CTSL1 counter	PfM18AAP inh	FXN GAA850 act	AHR act
CCCc1ccc(-c2cc(C(=O)N3CCN(c4ccccn4)CC3)c3ccccc3n2)cc1	1	-3	3	1	1	-1
C=CCNc1nnc(-c2ccncc2)s1	0	-71	-3	6	1	2
Cc1cccc(N2CCN(Cc3cc(=O)n4ccsc4n3)CC2)c1C	-7	3	0	3	0	-2
Cn1c(=O)cc(C(=O)N/N=C/c2ccc(Cl)cc2)[nH]c1=O	4	9	1	2	1	1
CCCCn1c2ccccc2c2nnc(SCC(=O)NC3=NN=C(c4ccccc4)CS3)nc21	x	17	3	17	x	61*
COc1ccc(/C=N\NC(=O)c2ccccc2)cc1COc1ccccc1	0	3	3	0	-1	11
COc1cc(/C=N/NC(=O)NC2CCCCC2)ccc1O	3	17	1	1	1	3
Cc1sc2ncnc(NCc3cccnc3)c2c1C	0	2	0	-17	2	61*
N#C/C(=C/c1ccc(N2CCOCC2)o1)c1ccc(Br)cc1	10	10	15	1	16*	3
Clc1cccc(CNc2ccn3nc(-c4cccs4)cc3n2)c1	-7	x	x	x	3	x
Cc1ncsc1CCSc1nc2ccccc2c(=O)n1C	1	-2	4	-2	6	96*
COc1ccccc1NC(=O)c1nn(C)cc1Br	-2	-10	2	2	-1	61*
Cc1cccc(Nc2nc(-c3c(C)nc4ccccn34)cs2)c1	3	4	0	5	-1	-4
c1ccc(-c2noc(-c3ccc4c(c3)OCO4)n2)nc1	-1	-2	4	2	-16	-7
O=C(CSCC(=O)N1CCOCC1)Nc1nc(-c2ccc3c(c2)OCO3)cs1	0	-13	-4	-11	2	50*
O=C(c1ccc(F)cc1)N1CCC(C(=O)N2CCN(S(=O)(=O)c3cccc([N+](=O)[O-])c3)CC2)CC1	2	1	0	x	1	2
COc1ccccc1C1Nc2cccc3cccc(c23)N1	-2	1	-1	-4	3	60*
O=[N+]([O-])c1cccc(C(=Nc2ccc(Cl)cc2)NO)c1	2	6	-2	5	1	67*
CCc1noc(C)c1C(=O)Nc1nc2ccc(F)cc2s1	-7	-1	2	x	6	52*
CN(C)CCN1C(=O)c2cccc3cc([N+](=O)[O-])cc(c23)C1=O	60*	x	x	x	-4	x
O=C1c2ccccc2S(=O)(=O)c2cc(C(=O)N3CCN(c4ccc(Cl)cn4)CC3)ccc21	3	-4	17*	x	-1	5
Cc1cc(Cl)cc(C)c1OCCCCCn1ccnc1	-1	u	-5	-2	-2	28
COc1ccccc1NC(=O)Nc1cc(C(C)C)ccc1C	3	x	x	0	2	x
N#Cc1c(C(F)(F)F)cc(-c2ccco2)nc1SCc1ccccn1	71	3	7	-2	7	60*
Cc1c(C(=O)Nc2nc3ccccc3[nH]2)oc2c(Cl)cccc12	-2	1	0	2	6	66*
SMILES	SENP1 FRET inh	HDAC3 inh	CTSL1 counter	PfM18AAP inh	FXN GAA850 act	AHR act
Cc1ccc(C(=O)CSc2cc(C)[nH]c(=O)n2)cc1	-33	34*	-4	10	1	7
O=C(COc1ccccc1F)OCC(=O)c1ccc([N+](=O)[O-])cc1	1	4	x	x	0	1
CN(C)c1nc(Nc2ccc(Cl)cc2)nc(OCC#N)n1	2	4	-3	4	2	49*
Clc1ccc(OCCn2ccnc2)c2ccccc12	1	u	1	11	1	74*
CCCC(=O)Oc1ccc(N(C(=O)CCC)S(=O)(=O)c2cccs2)cc1	7	56*	0	0	3	2
O=C(NCc1ccc2c(c1)OCO2)c1ccccc1	-2	-1	-2	-8	0	3
CCCCN(c1nc2ccccc2nc1Cl)S(=O)(=O)c1ccc(C)cc1	-8	6	1	-13	0	7
C/C(=N/NC(=O)CN1CCN(Cc2ccccc2Cl)CC1)c1cccnc1	3	0	3	-2	2	8
O=C(Nc1ccnc(-c2ccncc2)n1)C1CC1	1	-1	0	1	2	52*
CC(=O)c1cccc(NC(=O)Nc2cccnc2)c1	0	2	3	-12	-9	65*
O=C(c1ccccc1)C(CN1CCCCC1)c1ccccc1 (centres undefined)	1	x	x	x	-11	x
CCN1CCN(c2nc3c(c(=O)[nH]c(=O)n3C)n2Cc2cccc(C)c2)CC1	4	x	x	x	0	x
O=c1c2ccccc2nc(SCCN2CCOCC2)n1CCc1ccccc1	1	-1	0	2	1	52*
CSC1=NC2(C[C@H]2c2ccccc2)C(=O)N1C (some centres undefined)	0	-1	2	x	0	-2
COc1cc(C(C[N+](=O)[O-])c2c(C)[nH]c3ccccc23)ccc1O (centres undefined)	-18	12	-3	29*	3	30
CCN(CC(=O)NC(C)(C)C)C(=O)CN1c2cccc3cccc(c23)S1(=O)=O	1	-2	3	-9	-2	1
COC(=O)C1=C(C(=O)OC)[C@]2([C@H]3CCCCN[C@@H](Cc4ccccc4)C(=O)N3Cc3ccccc3)C=C[C@H]1O2	0	11	x	x	-4	2
Nn1cnnc1N/N=C\c1ccc(-c2ccccc2[N+](=O)[O-])o1	-48	x	x	54*	-4	x
COC(=O)c1ccc(NC(=O)Nc2ccc([N+](=O)[O-])cc2)cc1	1	2	0	-1	2	6
Cc1ccc(N=Nc2c(C)[nH][nH]c2=O)c(C)c1	11	-4	4	3	0	48*
COc1cc(C(=O)Nc2cc(C(F)(F)F)ccc2Cl)cc(OC)c1OC	-1	-3	-1	4	3	7
CCn1nc2cc(C(=O)NCC34CC5CC(CC(C5)C3)C4)ccc2c1OC	-2	-19	0	-1	-1	3
COc1ccc2nc(Nc3ccccc3OC)sc2c1	0	11	-2	2	5	22
CC[C@]12c3[nH]c4ccc(Cl)cc4c3CCN1C(=O)[C@@H](CC(=O)NC/C=C(\C)CCC=C(C)C)C[C@@H]2C(=O)N1CCN(C(=O)c2ccco2)CC1	-3	x	x	x	-4	x
CCC(C)Sc1cccc(-c2nc3cc(C)ccn3c2NC2CCCCC2)c1 (centres undefined)	-13	x	x	x	4	19
Cc1c(/C=N\NC(=O)c2c[nH]c3ccccc23)cnn1C	0	9	1	-55	3	76*
